Assay results taken from ChEMBL document CHEMBL2390828, “Synthesis and biological characterization of spiro[2H-(1,3)-benzoxazine-2,4'-piperidine] based histone deacetylase inhibitors” (Eur J Med Chem, 2013).

Tests used:
K562 = assay: Cytotoxicity against human K562 cells; assay type: functional, cell-based
HCT-116 = assay: Cytotoxicity against human HCT116 cells; assay type: functional, cell-based
A549 = assay: Cytotoxicity against human A549 cells; assay type: functional, cell-based
Histone deacetylase = assay: Inhibition of HDAC in human Hela cell nuclear extract after 15 mins; assay type: protein assay
[1] = Oral bioavailability in CD1 mouse at 15 mg/kg; settings: in vivo
[2] = target: Voltage-gated inwardly rectifying potassium channel KCNH2 (Homo sapiens, UniProt Q12809); assay: Inhibition of human ERG channel
Chain of Voltage-gated inwardly rectifying potassium channel KCNH2 (Q12809 whole entry): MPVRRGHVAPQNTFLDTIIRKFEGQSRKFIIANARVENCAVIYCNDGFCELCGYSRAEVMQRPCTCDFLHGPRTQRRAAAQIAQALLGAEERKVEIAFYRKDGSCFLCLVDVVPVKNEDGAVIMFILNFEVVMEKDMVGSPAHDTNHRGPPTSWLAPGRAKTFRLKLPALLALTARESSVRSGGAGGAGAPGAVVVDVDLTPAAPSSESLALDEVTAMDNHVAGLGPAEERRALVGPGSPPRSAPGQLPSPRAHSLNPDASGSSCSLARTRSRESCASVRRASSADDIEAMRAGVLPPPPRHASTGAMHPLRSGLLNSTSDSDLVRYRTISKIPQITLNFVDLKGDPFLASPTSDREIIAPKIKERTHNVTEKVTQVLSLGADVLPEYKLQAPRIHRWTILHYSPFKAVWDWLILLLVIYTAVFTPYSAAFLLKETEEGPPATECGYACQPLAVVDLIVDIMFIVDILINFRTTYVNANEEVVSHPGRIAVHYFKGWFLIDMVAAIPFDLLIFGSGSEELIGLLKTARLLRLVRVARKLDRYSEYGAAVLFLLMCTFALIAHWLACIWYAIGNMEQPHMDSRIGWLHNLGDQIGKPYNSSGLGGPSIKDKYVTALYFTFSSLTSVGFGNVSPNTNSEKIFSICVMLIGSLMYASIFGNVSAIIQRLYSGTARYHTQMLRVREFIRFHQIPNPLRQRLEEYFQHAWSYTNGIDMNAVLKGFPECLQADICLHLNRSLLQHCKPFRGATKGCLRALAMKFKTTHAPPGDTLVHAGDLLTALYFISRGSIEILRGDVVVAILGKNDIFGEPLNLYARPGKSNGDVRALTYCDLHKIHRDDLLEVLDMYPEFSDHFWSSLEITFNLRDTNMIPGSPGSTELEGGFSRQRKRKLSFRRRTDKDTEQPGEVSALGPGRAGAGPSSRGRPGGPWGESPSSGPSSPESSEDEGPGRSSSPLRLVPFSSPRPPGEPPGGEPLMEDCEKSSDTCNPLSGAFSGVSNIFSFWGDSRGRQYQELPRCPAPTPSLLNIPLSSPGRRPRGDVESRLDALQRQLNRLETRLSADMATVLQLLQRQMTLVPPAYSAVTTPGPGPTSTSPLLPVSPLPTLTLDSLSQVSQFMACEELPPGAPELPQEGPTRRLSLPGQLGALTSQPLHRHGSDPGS

[3] = Volume of distribution at steady state in CD1 mouse at 5 mg/kg, iv and 15 mg/kg, po; assay type: ADME, organism-based; settings: in vivo, read-out: Vdss
Summary of the method: (§1)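 CD-1 mice got single doses of 5 mg/kg iv or 15 mg/kg orally. The iv vehicle was water with 3% DMSO and 9.7% encapsin. The oral vehicle was water with 5% DMSO and 9.5% encapsin. Plasma PK parameters were calculated, including AUC0–∞, clearance, half-life, Vss, cmax and oral bioavailability.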

[4] = Cmax in CD1 mouse at 5 mg/kg, iv; assay type: ADME, organism-based; set-up: dose 5 mg/kg, route intravenous; settings: in vivo; summary of the method: as §1
[5] = Solubility of the compound at pH 7.4; assay type: physicochemical; settings: buffer
[6] = Terminal half life in CD1 mouse at 5 mg/kg, iv and 15 mg/kg, po; assay type: ADME, organism-based; settings: in vivo, read-out: beta t1/2 (converted); summary of the method: as §1
[7] = AUC (0 to infinity) in CD1 mouse at 5 mg/kg, iv; assay type: ADME, organism-based; set-up: time infinity, dose 5 mg/kg, route intravenous; settings: plasma; summary of the method: as §1
[8] = Tmax in CD1 mouse at 5 mg/kg, iv and 15 mg/kg, po; assay type: ADME, organism-based; settings: in vivo; summary of the method: as §1
[9] = Metabolic stability in mouse liver microsomes after 30 mins by LC-MS/MS analysis; assay type: ADME, Microsome; settings: read-out: Stability
Summary of the method: (§2)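 Compounds were incubated with mouse or human liver microsomal preparation for 30 min at 37 °C. The reaction was stopped with CH3CN. Unmetabolized compound was quantified by LC-MS/MS in MRM mode and reported as percent remaining. Replicates n ≥ 2, mean values given.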

[10] = Metabolic stability in human liver microsomes after 30 mins by LC-MS/MS analysis; assay type: ADME, Microsome; settings: read-out: Stability; summary of the method: as §2
[11] = AUC (0 to infinity) in CD1 mouse at 15 mg/kg, po; assay type: ADME, organism-based; set-up: time infinity, dose 15 mg/kg, route oral; settings: plasma; summary of the method: as §1
[12] = Cmax in CD1 mouse at 15 mg/kg, po; settings: CD1, mouse, in vivo
[13] = Clearance in CD1 mouse at 5 mg/kg, iv and 15 mg/kg, po; assay type: ADME, organism-based; settings: in vivo; summary of the method: as §1

| IC50 (Histone deacetylase) [µM] | SMILES | IC50 (K562) [µM] | IC50 (HCT-116) [µM] | IC50 (A549) [µM] | other results |
| --- | --- | --- | --- | --- | --- |
| 0.645 | O=C(/C=C/c1ccc2c(c1)C(=O)N(Cc1ccccc1)C1(CCN(CCc3ccccc3)CC1)O2)NO | 1.25 | 1.67 | 1.51 |  |
| 0.136 | CN1C(=O)c2cc(/C=C/C(=O)NO)ccc2OC12CCN(Cc1ccccc1)CC2 | 1.33 | 0.979 | 2.22 |  |
| 0.103 | O=C(/C=C/c1ccc2c(c1)C(=O)NC1(CCN(Cc3ccc(F)cc3)CC1)O2)NO | 0.961 | 0.498 | 1.67 | bioavailability [1]: 35%; inhibition (INH) [2]: 70%; Vd [3]: 3.1 L/kg; Cmax [4]: 13 µM; solubility [5]: > 200 µM; half-life [6]: 6.9 h; AUC(0-inf) [7]: 1880 ng·h/mL; Tmax [8]: 5 min; remaining at 0.5 h [9]: 98%; remaining at 0.5 h [10]: 71%; AUC(0-inf) [11]: 1980 ng·h/mL; Cmax [12]: 5.05 µM; clearance [13]: 44.3 mL/min/kg |
| 0.54 | O=C(/C=C/c1ccc2c(c1)C(=O)N(Cc1ccccc1)C1(CCN(Cc3ccccc3)CC1)O2)NO | 1.72 | 1.87 | 2.62 |  |
| 0.174 | CN1CCC2(CC1)Oc1ccc(/C=C/C(=O)NO)cc1C(=O)N2Cc1ccccc1 | 0.36 | 0.326 | 0.912 | remaining at 0.5 h [9]: 19%; remaining at 0.5 h [10]: 53% |
| 0.059 | O=C(/C=C/c1ccc2c(c1)C(=O)N(Cc1ccccc1)C1(CCNCC1)O2)NO | 1.52 | 0.857 | 3.19 |  |
| 0.099 | CN1CCC2(CC1)NC(=O)c1cc(/C=C/C(=O)NO)ccc1O2 | 1.49 | 0.886 | 2.7 |  |
| 0.527 | CN1CCC2(CC1)Oc1ccc(/C=C/C(=O)NO)cc1C(=O)N2C | 1.7 | 1.4 | 3.54 |  |
